Assay results taken from ChEMBL document CHEMBL4028890, “A Positive Allosteric Modulator of the Serotonin 5-HT2C Receptor for Obesity” (J Med Chem, 2017).
Activity calls are given as the source filed them. The calls are words filed in the database; no cut-off is given here.

What was measured:
[1] = molecular target: T1, 5-hydroxytryptamine receptor 2C (Homo sapiens) (UniProt P28335); test: Positive allosteric modulation of human 5-HT2C receptor expressed in human HeLa-K1 cells assessed as potentiation of 5-HT-induced inositol monophosphate release at 10 uM after 20 mins by HTRF assay relative to control; assay type: functional, cell-based
T1 sequence (whole entry): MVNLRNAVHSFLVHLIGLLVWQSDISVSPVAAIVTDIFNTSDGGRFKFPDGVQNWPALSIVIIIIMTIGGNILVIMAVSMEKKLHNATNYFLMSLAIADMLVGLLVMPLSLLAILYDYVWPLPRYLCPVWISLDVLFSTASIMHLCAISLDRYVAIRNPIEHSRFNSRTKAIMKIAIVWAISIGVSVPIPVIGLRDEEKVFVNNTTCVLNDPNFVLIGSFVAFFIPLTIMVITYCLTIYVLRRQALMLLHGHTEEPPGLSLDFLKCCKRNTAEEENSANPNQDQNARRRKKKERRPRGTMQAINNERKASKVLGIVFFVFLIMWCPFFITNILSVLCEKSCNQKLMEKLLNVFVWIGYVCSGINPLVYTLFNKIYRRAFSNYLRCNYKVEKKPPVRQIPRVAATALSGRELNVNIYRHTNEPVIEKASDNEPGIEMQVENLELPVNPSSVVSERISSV
Method in brief: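 IP-One HTRF assay in CHO-K1 cells (human 5-HT2A, 5-HT2B) or HeLa-K1 cells (human 5-HT2C), seeded and grown 24 h at 37 °C. Test compound and/or 5-HT added in stimulation buffer, then 20 min at 37 °C before IP1 read-out. Data normalized to 5-HT maximal effect and fitted by nonlinear regression. Triplicates, mean ± SD.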

Rattus norvegicus [2] = test: Antiobesity activity in Wistar rat assessed as reduction in food intake at 2 mg/kg, ip after 4 hrs; assay type: functional, organism-based
Method in brief: (§1)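 Male Wistar rats, 200−250 g, aged 10−12 weeks, food-deprived 16 h before refeeding. Compound given ip in sterile saline; food and water intake measured at 30, 60, 120 and 240 min after food presentation. Where used, antagonist (3 mg/kg, ip) or other pretreatments were injected 30 min before the compound. Mean ± SEM, at least eight rats per group.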

Rattus norvegicus [3] = test: Antiobesity activity in Wistar rat assessed as reduction in food intake at 2 mg/kg, ip measured up to 4 hrs; assay type: functional, organism-based; method in brief: as §1
Rattus norvegicus [4] = test: Antiobesity activity in Wistar rat assessed as reduction in food intake at 2 mg/kg, ip after 4 hrs in presence of 5-HT2C antagonist SB-242084; assay type: functional, organism-based; method in brief: as §1
Rattus norvegicus [5] = species on record: Rattus norvegicus; test: Toxicity in Wistar rat assessed as induction of malaise at 0.4 M measured 30 mins for 2 days by conditioned taste aversion test; conditions: in vivo, 0.5 h
Method in brief: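 Rats water-deprived 24 h, then trained to drink from a graded bottle in 30 min sessions for 4 days. On day 5, 0.1% saccharin replaced water, and 30 min later rats got ip vehicle, compound (2 mg/kg) or LiCl (0.4 M, 7.5 mL/kg). Water intake was recorded over 30 min on the next 2 days, then a water or saccharin choice was measured.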

SMILES | Activity [1] [%] | further results
Clc1ccccc1Cn1cc(CNc2cccnc2)c2ccccc21 | 7 | 
Fc1ccc(Cn2cc(CNc3cccnc3)c3ccccc32)c(F)c1 | 9 | 
Fc1cc(Cl)ccc1Cn1cc(CNc2cccnc2)c2ccccc21 | 9 | 
FC(F)(F)c1ccc(Cn2cc(CNc3cccnc3)c3ccccc32)cc1 | 8 | 
FC(F)(F)c1cccc(Cn2cc(CNc3cccnc3)c3ccccc32)c1 | 0 | 
Fc1ccccc1Cn1cc(CNc2cccnc2)c2ccccc21 | 6 | 
c1ccc(Cn2cc(CNc3cccnc3)c3ccccc32)nc1 | 0 | 
Cc1ccc(Cn2cc(CNc3cccnc3)c3ccccc32)cc1 | 24 | 
c1ccc(Cn2cc(CNc3ccnnc3)c3ccccc32)cc1 | 0 | 
O=C1Nc2cc(Cl)c(Cl)cc2N2CCNC[C@H]12 |  | Activity (Rattus norvegicus [2]): inactive; Activity (Rattus norvegicus [3]): Active; Activity (Rattus norvegicus [4]): inactive
N#Cc1ccccc1Cn1cc(CNc2cccnc2)c2ccccc21 | 7 | 
Cc1ccncc1NCc1cn(Cc2ccccc2)c2ccccc12 | 21 | 
c1cncc(NCc2cn(CC3CC3)c3ccccc23)c1 | 0 | 
c1ccc(Cn2cc(CNc3cncnc3)c3ccccc32)cc1 | 20 | 
COc1cccc(Cn2cc(CNc3cccnc3)c3ccccc32)c1 | 0 | 
c1ccc(Cn2cc(CNc3ccccn3)c3ccccc32)cc1 | 25 | 
Cc1ncccc1NCc1cn(Cc2ccccc2)c2ccccc12 | 0 | 
Brc1ccccc1Cn1cc(CNc2cccnc2)c2ccccc21 | 0 | 
[Cl-].[Li+] [CHLOROLITHIUM] |  | Activity (Rattus norvegicus [5]): Toxic
Fc1cccc(Cn2cc(CNc3cccnc3)c3ccccc32)c1 | 22 | 
